Where a chain is given by its changes, count along the chain named. Where only a bound is given, the exact number is not on record here.

By EC50 is commonly meant the midpoint of the concentration-response curve. High values mean a need for much substance, low ones an effect from little substance.

Assay type in all cases: cell-based, C. elegans
The target in one assay is GluClβ A17′G (Caenorhabditis elegans, UniProt Q17328, A294G). In words: two-electrode voltage clamp, Xenopus laevis oocytes. The following applies: glutamate. In outline:
(§1)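 C. elegans GluClβ (mammalian codon-optimised) in pGEMhe, mutated by QuikChange; T7 mRNA. […] Voltage clamp at −60 mV in Ca-free ND96, pH 7.5. […] Peak currents taken from baseline, normalised, averaged per concentration, and fit to Hill equation (EC50, nH).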
(In general: In two-electrode clamp one electrode senses voltage and the other passes current.)

A further assay deals with T1, GluClβ T6′S, Q174A/Y206F (Caenorhabditis elegans, UniProt Q17328, Q200A/T283S/Y232F).
T1 sequence (Q17328 23-434 Q200A/Y232F/T283S): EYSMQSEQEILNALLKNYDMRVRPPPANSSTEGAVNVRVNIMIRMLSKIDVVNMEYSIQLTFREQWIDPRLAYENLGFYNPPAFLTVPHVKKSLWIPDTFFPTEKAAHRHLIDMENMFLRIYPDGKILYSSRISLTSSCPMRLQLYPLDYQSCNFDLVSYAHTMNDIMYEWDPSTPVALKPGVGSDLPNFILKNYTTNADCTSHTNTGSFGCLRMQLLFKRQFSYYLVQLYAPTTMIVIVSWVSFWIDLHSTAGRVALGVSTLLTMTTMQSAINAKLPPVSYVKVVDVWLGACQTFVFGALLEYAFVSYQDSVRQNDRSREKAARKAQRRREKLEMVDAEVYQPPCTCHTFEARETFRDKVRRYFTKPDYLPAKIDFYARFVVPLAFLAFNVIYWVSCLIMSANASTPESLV
Kind of assay: two-electrode voltage clamp, Xenopus laevis oocytes.

The target in a further assay is GluClβ T6′S, Y156F (Caenorhabditis elegans, UniProt Q17328, T283S/Y182F). The description is as above. The following applies: glutamate.
GluClβ T6′S, Y156F, sequence (Q17328 23-434 Y182F/T283S): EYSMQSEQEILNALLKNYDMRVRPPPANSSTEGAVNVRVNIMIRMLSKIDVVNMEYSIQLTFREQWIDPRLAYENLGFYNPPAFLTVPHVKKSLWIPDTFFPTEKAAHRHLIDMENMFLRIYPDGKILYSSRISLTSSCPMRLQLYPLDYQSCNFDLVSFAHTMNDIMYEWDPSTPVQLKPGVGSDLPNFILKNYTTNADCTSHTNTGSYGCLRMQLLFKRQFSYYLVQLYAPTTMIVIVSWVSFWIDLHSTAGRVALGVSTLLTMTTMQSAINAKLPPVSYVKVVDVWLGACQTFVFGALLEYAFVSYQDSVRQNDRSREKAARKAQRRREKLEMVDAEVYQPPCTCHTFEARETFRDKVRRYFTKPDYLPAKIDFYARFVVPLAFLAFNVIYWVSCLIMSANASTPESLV
Assay [1] has as its system GluClβ T6′S, Y206TAG OMe–Phe. Kind of assay: two-electrode voltage clamp, Xenopus laevis oocytes, nonsense suppression. The following applies: glutamate.
The target of the next assay is T2, GluClβ A20′T (Caenorhabditis elegans, UniProt Q17328, A297T).
T2 sequence (Q17328 23-434 A297T): T1 sequence (Q17328 23-434 Q200A/Y232F/T283S) with A178Q, F210Y, S261T, A275T
Kind of assay: two-electrode voltage clamp, Xenopus laevis oocytes. The following applies: glutamate.

The target in the next assay is GluClβ L9′A (Caenorhabditis elegans, UniProt Q17328, L286A). Kind of assay: two-electrode voltage clamp, Xenopus laevis oocytes. The following applies: glutamate. In outline: as §1
GluClβ L9′A, sequence (Q17328 23-434 L286A): as the sequence (Q17328 23-434 Y182F/T283S) above, with F160Y, S261T, L264A counted along it
In a further assay the target is T3, GluClβ A17′S (Caenorhabditis elegans, UniProt Q17328, A294S).
T3 sequence (Q17328 23-434 A294S): T1 sequence (Q17328 23-434 Q200A/Y232F/T283S) with A178Q, F210Y, S261T, A272S
Kind of assay: two-electrode voltage clamp, Xenopus laevis oocytes. The following applies: glutamate.

For assay [2], the target named is GluClβ with α signal peptide, T6′S (Caenorhabditis elegans, UniProt Q17328, T283S). In words: two-electrode voltage clamp, Xenopus laevis oocytes. The following applies: glutamate. In outline: as §1
GluClβ with α signal peptide, T6′S, sequence (Q17328 23-434 T283S): as the sequence (Q17328 23-434 Y182F/T283S) above, with F160Y counted along it
The target in the next assay is GluClβ T6′S, N202A (Caenorhabditis elegans, UniProt Q17328, N228A/T283S). Kind of assay: two-electrode voltage clamp, Xenopus laevis oocytes. The following applies: glutamate.
GluClβ T6′S, N202A, sequence (Q17328 23-434 N228A/T283S): as the sequence (Q17328 23-434 Y182F/T283S) above, with F160Y, N206A counted along it
In the next assay the target is GluClβ T6′S, Q174A (Caenorhabditis elegans, UniProt Q17328, Q200A/T283S). The assay is described as above. The following applies: glutamate.
GluClβ T6′S, Q174A, sequence (Q17328 23-434 Q200A/T283S): as the sequence (Q17328 23-434 Y182F/T283S) above, with F160Y, Q178A counted along it
Another assay has as its target T4, GluClβ A17′T (Caenorhabditis elegans, UniProt Q17328, A294T).
T4 sequence (Q17328 23-434 A294T): T1 sequence (Q17328 23-434 Q200A/Y232F/T283S) with A178Q, F210Y, S261T, A272T
The description is as above. The following applies: glutamate.

GluClβ A17′G, sequence (Q17328 23-434 A294G): as the sequence (Q17328 23-434 Y182F/T283S) above, with F160Y, S261T, A272G counted along it

For `N[C@@H](CCC(=O)O)C(=O)O` [glutamate], the EC50 on GluClβ A17′G is more than 5 mM; at GluClβ T6′S, Q174A/Y206F (glutamate), 920 ± 40 µM; on GluClβ T6′S, Y156F it was 6.4 ± 0.4 mM; in assay [1], 560 ± 10 µM; at GluClβ A20′T, 110 ± 20 µM; on GluClβ L9′A, “constitutively active”. Further, the EC50 at GluClβ A17′S amounted to 230 ± 10 µM; on GluClβ T6′S, Q174A, 110 ± 10 µM; on GluClβ A17′T it was 58 ± 1 µM. Besides, the Hill on GluClβ T6′S, Q174A/Y206F (glutamate) was 2.2 ± 0.2; on GluClβ T6′S, Y156F, 1.6 ± 0.1; in assay [1], 1.8 ± 0.1; at GluClβ A20′T it was 1.7 ± 0.1; on GluClβ A17′S, 2.5 ± 0.1; in [2] it was 2.7 ± 0.2. Moreover, the Hill was 3.3 ± 0.2 at GluClβ T6′S, N202A; 2.4 ± 0.2 at GluClβ T6′S, Q174A; 2.8 ± 0.1 on GluClβ A17′T. At GluClβ T6′S, Q174A/Y206F (mutant cycle analysis Q174A, Y206F), the Ω was 0.67. In addition, at GluClβ T6′S, Q174A/Y206F (mutant cycle analysis Q174A/Y206F), the ΔΔG came to 0.23 kcal/mol. For the same molecule, the Imax in assay [1] is 0.1–1.4 μA; on GluClβ A20′T, 0.5–48 μA; on GluClβ A17′S it was 0.6–12 μA; at GluClβ A17′T, 0.3–13 μA.

These data come from PMC4201344 (ACS Chemical Biology, 2014).
